This note sets out measurements from PubChem BioAssay.

The structures appear in SMILES notation. Active and inactive are the calls of the source.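 How the source made its calls, unless noted: active means Her2 level under about 52% in both replicate screens, with viability over 70% of control (limit read from the data); inconclusive means Her2 under the limit in one screen only, or viability under 70%; inactive means Her2 level above the set limit.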

Experiment [1] in a line: Her2 expression decrease, cell viability multiplex – SKBR3 breast tumor cells, AlphaScreen, ATP viability, primary screen (AID 461).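 On Her2 level: lower value means less Her2 protein in the cells.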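 On viability: percent of carrier control wells set as 100% viability.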 The note with it: SKBR3 Her2 protein level, 18-24 h, measured here: SKBR3 viability, ATP luminescence, at 10 µM. (In general: In Alpha technology, singlet oxygen from a donor bead excites a nearby acceptor bead.)
Experiment [2] has as its target Receptor tyrosine-protein kinase erbB-2 (Homo sapiens) (UniProt P04626). The description is as above. To be noted: 18-24 h, at 10 µM, stronger effect = lower value.
The nature of experiment [3]: reduced viability of SK-BR-3 breast cancer cells – cell-based, 24 h, human, pilot screen (AID 572;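 active means viability at or below 10% of carrier control in both of two separate runs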;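 further: compound exposure lasted between 18 and 24 h rather than exactly 24 h; 100% = carrier-treated control wells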). The note with it: SK-BR-3 viability, CellTiter-Glo luminescence, at 10 µM, stronger effect = lower value. Background: Cellular ATP, detected with luciferase, serves as a proxy for viable cell number.
Experiment [4] can be described thus: HUVEC growth inhibition – cell-based, human, primary screen (AID 575;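 active means viability at or below 30% in both replicate assays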;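 further: 100% = median of untreated cell wells with 0.1% DMSO on each plate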). To be noted: HUVEC proliferation, CellTiter-Glo luminescence, 72 h; at 10 µM; stronger effect = lower value. The method in brief: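 Test system: primary human umbilical vein endothelial cells. Quantity: 1250 cells/well. Compound: single 10 µM dose, 0.1% DMSO, from 5x medium stock. Timing: 72 h treatment at 37 °C. Detection: ATP-based CellTiter-Glo luminescent read. Benchmarks: vehicle and MePR control wells. Format: 384-well plates coated with collagen.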

A short description of experiment [5]: H69AR cell proliferation blockers – human, duplicate replicates, primary screen (AID 580;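 active means viability at or under a set limit in both replicates, limit being median viability minus 3 SD, cut at about 48% in these data, passing the limit was not always enough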;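 further: 100% = mean luminescence of untreated wells and 0% = no signal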). To be noted: H69AR lung tumor cells viability, ATP luminescence, 72 h; at 10 µM; stronger effect = lower value.
Experiment [6] can be described thus: MRP1 drug-resistance reversers in H69AR cells – cell-based, doxorubicin co-treatment, pilot screen (AID 601;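 active means viability loss from added drug above about 55%, and viability with drug at most 40%, in both replicates, limit read from the data, passing the limit was not always enough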). The note with it: CellTiter-Glo, 72 h, at 10 µM; for differential viability (reversal): stronger effect = higher value.
Experiment [7] can be described thus: yeast transport mutant growth inhibition pilot in 384-well plates, post-Golgi transport modulator project (AID 636; in the data active means inhibition above about 31%). To be noted: absorbance 615 nm, about 18 h, stronger effect = higher value.
Experiment [8] can be described thus: growth suppression of yeast trafficking mutant, preliminary HTS, modulators of trafficking downstream of Golgi apparatus project, 1536-format plate, OD 615 nm (AID 637; in the data active means inhibition above about 30%). To be noted: yeast transport mutant growth, absorbance 615 nm, 18 h; stronger effect = higher value.
Where [9] appears, read: H69AR cells + 2 uM doxorubicin, measured here: viability with 2 uM doxorubicin, stronger effect = lower value.
[10] abbreviates: H69AR cells, compound alone cytotoxicity.

Chain of Receptor tyrosine-protein kinase erbB-2 (Homo sapiens) (P04626 whole entry, looked up): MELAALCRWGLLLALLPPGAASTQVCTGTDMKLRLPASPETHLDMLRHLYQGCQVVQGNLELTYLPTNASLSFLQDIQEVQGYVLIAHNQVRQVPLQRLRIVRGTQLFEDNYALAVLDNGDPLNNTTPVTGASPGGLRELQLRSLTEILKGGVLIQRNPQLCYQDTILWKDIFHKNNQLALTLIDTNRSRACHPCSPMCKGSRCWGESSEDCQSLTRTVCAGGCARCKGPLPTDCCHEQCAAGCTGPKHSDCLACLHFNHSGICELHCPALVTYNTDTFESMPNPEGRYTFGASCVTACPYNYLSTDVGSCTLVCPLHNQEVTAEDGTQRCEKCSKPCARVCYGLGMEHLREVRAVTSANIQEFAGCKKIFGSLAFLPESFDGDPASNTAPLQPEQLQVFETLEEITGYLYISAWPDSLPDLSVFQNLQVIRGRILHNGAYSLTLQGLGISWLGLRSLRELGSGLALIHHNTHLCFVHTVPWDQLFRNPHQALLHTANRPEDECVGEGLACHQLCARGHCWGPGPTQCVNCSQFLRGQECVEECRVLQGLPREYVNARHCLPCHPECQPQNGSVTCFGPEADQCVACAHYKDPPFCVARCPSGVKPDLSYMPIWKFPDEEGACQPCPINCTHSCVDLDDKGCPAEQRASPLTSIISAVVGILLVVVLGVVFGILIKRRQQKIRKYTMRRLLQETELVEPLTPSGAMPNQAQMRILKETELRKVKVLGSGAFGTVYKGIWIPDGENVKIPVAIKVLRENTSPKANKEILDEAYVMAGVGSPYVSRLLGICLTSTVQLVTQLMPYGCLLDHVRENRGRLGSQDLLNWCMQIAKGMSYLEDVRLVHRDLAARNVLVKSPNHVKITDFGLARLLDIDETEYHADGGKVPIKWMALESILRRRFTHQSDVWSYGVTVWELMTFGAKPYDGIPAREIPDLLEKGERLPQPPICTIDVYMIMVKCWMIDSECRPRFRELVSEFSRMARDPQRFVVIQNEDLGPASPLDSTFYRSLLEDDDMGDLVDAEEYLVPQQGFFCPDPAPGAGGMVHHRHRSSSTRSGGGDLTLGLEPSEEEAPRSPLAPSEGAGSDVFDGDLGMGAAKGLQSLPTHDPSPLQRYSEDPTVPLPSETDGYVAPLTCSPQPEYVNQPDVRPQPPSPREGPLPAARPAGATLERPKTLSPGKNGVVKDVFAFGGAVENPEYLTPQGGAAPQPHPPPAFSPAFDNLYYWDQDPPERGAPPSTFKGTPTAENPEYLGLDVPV

In general, viability refers to a read-out of living cells in per cent, often relative to untreated cells. The inhibition is the drop in the measured response relative to a control, in per cent. Regarding `CCC(C)NC(=O)C1CCCN(S(=O)(=O)c2ccc(-n3cnnn3)cc2)C1` (stereo not given), the viability was 109% in experiment [1]; 109% (inactive) in experiment [3]; 104% (inactive) in experiment [4]; 103% (inactive) in experiment [5]; 88.6% in experiment [6] (setting [9]); 103% in experiment [6] (setting [10]). In addition, in experiment [2], the Her2 level is 104% (inactive). In addition, the differential viability (reversal) in experiment [6] (H69AR cells + 2 uM doxorubicin) was 14.5% (inactive). Moreover, the inhibition in experiment [7] was -2.97% (inactive); in experiment [8] it was -10% (inactive).
With `CC(=O)c1cc(-c2ccc(F)cc2)n(CCC(=O)Nc2cc(C)[nH]n2)c1C`, the viability in experiment [1] is 105%; in experiment [3], 105% (inactive); in experiment [4], 102% (inactive); in experiment [5], 104% (inactive); in experiment [6] (setting [9]), 85.5%; in experiment [6] (setting [10]), 104%. For the same compound, in experiment [2], the Her2 level is 82.5% (inactive). Also, the differential viability (reversal) in experiment [6] (H69AR cells + 2 uM doxorubicin) is 18.3% (inactive). Further, the inhibition in experiment [7] was -6.62% (inactive); in experiment [8], 2.46% (inactive).
In the case of `CCn1cc(S(=O)(=O)CC(=O)Nc2ccc(OC)cc2)c2ccccc21`, the viability is 104% in experiment [1]; 104% (inactive) in experiment [3]; 105% (inactive) in experiment [4]; 91.8% (inactive) in experiment [5]; 70.4% in experiment [6] (setting [9]); 91.8% in experiment [6] (setting [10]). In addition, the Her2 level in experiment [2] was 88% (inactive). In addition, in experiment [6] (H69AR cells + 2 uM doxorubicin), the differential viability (reversal) was 21.4% (inactive). Further, the inhibition in experiment [7] is -1.6% (inactive); in experiment [8], 0% (inactive).
Turning to `Cc1ccc(S(=O)(=O)Nc2cc(C(=O)O)ccc2N2CCCCC2)cc1`, the viability is 112% in experiment [1]; 112% (inactive) in experiment [3]; 101% (inactive) in experiment [4]; 85.6% (inactive) in experiment [5]; 87.6% in experiment [6] (setting [9]); 85.6% in experiment [6] (setting [10]). Also, in experiment [2], the Her2 level is 112% (inactive). Further, the differential viability (reversal) in experiment [6] (H69AR cells + 2 uM doxorubicin) was -1.99% (inactive). Further, the results for the inhibition in experiment [7] and in experiment [8] were -5.97% (inactive) and 6.07% (inactive), respectively.
Take `CSCCC(NC(=O)c1occc1C)C(=O)O` (stereo not given): the viability in experiment [1] was 93.5%; in experiment [3], 93.5% (inactive); in experiment [4], 103% (inactive); in experiment [5] it was 103% (inactive); in experiment [6] (setting [9]) it was 89.8%; in experiment [6] (setting [10]), 103%. In addition, in experiment [2], the Her2 level was 94.5% (inactive). The differential viability (reversal) in experiment [6] (H69AR cells + 2 uM doxorubicin) is 12.8% (inactive). The inhibition was -2.63% (inactive) in experiment [7] and 2.83% (inactive) in experiment [8].
For `COc1cc(SC)ccc1C(=O)Nc1ccon1`, the viability is 98.5% in experiment [1]; 98.5% (inactive) in experiment [3]; 93% (inactive) in experiment [4]; 101% (inactive) in experiment [5]; 94.5% in experiment [6] (setting [9]); 101% in experiment [6] (setting [10]). Further, the Her2 level in experiment [2] is 104% (inactive). Further, the differential viability (reversal) in experiment [6] (H69AR cells + 2 uM doxorubicin) is 6.34% (inactive). In addition, the inhibition in experiment [7] was 0.27% (inactive); in experiment [8], 18.6% (inactive).
Regarding `O=C(O)CCN1C(=O)c2ccccc2C1=O`, the viability is 99% in experiment [1]; 99% (inactive) in experiment [3]; 112% (inactive) in experiment [4]; 97.5% (inactive) in experiment [5]; 99.4% in experiment [6] (setting [9]); 97.5% in experiment [6] (setting [10]). Besides, in experiment [2], the Her2 level is 91% (inactive). Moreover, the differential viability (reversal) in experiment [6] (H69AR cells + 2 uM doxorubicin) was -1.81% (inactive). The inhibition in experiment [7] was -2.24% (inactive); in experiment [8] it was 2.79% (inactive).
On to `O=C(OCCCN1CCCC1)C1(c2ccccc2)CCCC1`, for which the viability in experiment [1] was 82.5%; in experiment [3], 82.5% (inactive); in experiment [4], 121% (inactive); in experiment [5], 88.6% (inactive); in experiment [6] (setting [9]), 82.2%; in experiment [6] (setting [10]), 88.6%. For the same compound, the Her2 level in experiment [2] was 117% (inactive). The differential viability (reversal) in experiment [6] (H69AR cells + 2 uM doxorubicin) is 6.39% (inactive). The inhibition in experiment [7] is -2.84% (inactive); in experiment [8], -13.3% (inactive).
For the compound `CCOC(=O)C1CCCN(c2cc(=O)n(Cc3ccc(F)cc3)c(=O)[nH]2)C1` (stereo not given), the viability is 92% in experiment [1]; 92% (inactive) in experiment [3]; 92.6% (inactive) in experiment [4]; 97.2% (inactive) in experiment [5]; 94.1% in experiment [6] (setting [9]); 97.2% in experiment [6] (setting [10]). The Her2 level in experiment [2] is 87% (inactive). Moreover, the differential viability (reversal) in experiment [6] (H69AR cells + 2 uM doxorubicin) was 3.08% (inactive). The inhibition is -4.67% (inactive) in experiment [7] and 0.33% (inactive) in experiment [8].
`CC(=O)c1cccc(S(=O)(=O)NCC(c2ccco2)N2CCCCC2)c1` (stereo not given): the viability in experiment [1] was 101%; in experiment [3] it was 101% (inactive); in experiment [4], 96% (inactive); in experiment [5], 99.4% (inactive); in experiment [6] (setting [9]) it was 87.5%; in experiment [6] (setting [10]), 99.4%. Besides, the Her2 level in experiment [2] is 80% (inactive). Moreover, the differential viability (reversal) in experiment [6] (H69AR cells + 2 uM doxorubicin) is 11.9% (inactive). Also, the inhibition in experiment [7] was -0.91% (inactive); in experiment [8], -7.3% (inactive).
For `CCSc1nc2ccccc2n1CC(N)=O`, the viability is 102% in experiment [1]; 102% (inactive) in experiment [3]; 96.5% (inactive) in experiment [4]; 88.8% (inactive) in experiment [5]; 82.2% in experiment [6] (setting [9]); 88.8% in experiment [6] (setting [10]). In experiment [2], the Her2 level is 81% (inactive). In addition, the differential viability (reversal) in experiment [6] (H69AR cells + 2 uM doxorubicin) was 6.57% (inactive). Also, the figures for the inhibition in experiment [7] and in experiment [8] were -9.04% (inactive) and 1.9% (inactive), respectively.
Take `O=C(NC1CCCCC1)C1CC(O)CN1C(=O)OCc1ccccc1` (stereo not given): the viability in experiment [1] is 88%; in experiment [3], 88% (inactive); in experiment [4], 110% (inactive); in experiment [5] it was 93.4% (inactive); in experiment [6] (setting [9]), 83.9%; in experiment [6] (setting [10]), 93.4%. Moreover, the Her2 level in experiment [2] was 93% (inactive). For the same compound, the differential viability (reversal) in experiment [6] (H69AR cells + 2 uM doxorubicin) was 9.51% (inactive). The values for the inhibition in experiment [7] and in experiment [8] were 0.13% (inactive) and -3.09% (inactive), respectively.
As to `CC(=O)Nc1cccc(OCC(O)Cn2cnc3ccccc32)c1` (stereo not given), the viability was 128% in experiment [1]; 128% (inactive) in experiment [3]; 90% (inactive) in experiment [4]; 97.9% (inactive) in experiment [5]; 92.7% in experiment [6] (setting [9]); 97.9% in experiment [6] (setting [10]). The Her2 level in experiment [2] was 110% (inactive). For the same compound, in experiment [6] (H69AR cells + 2 uM doxorubicin), the differential viability (reversal) was 5.28% (inactive). Further, the values for the inhibition in experiment [7] and in experiment [8] were -0.14% (inactive) and 7.14% (inactive), respectively.
In the case of `O=C(OCC(=O)c1cccs1)C1=COCCO1`, the viability was 89% in experiment [1]; 89% (inactive) in experiment [3]; 91.6% (inactive) in experiment [4]; 89.1% (inactive) in experiment [5]; 87.6% in experiment [6] (setting [9]); 89.1% in experiment [6] (setting [10]). Also, the Her2 level in experiment [2] is 102% (inactive). For the same compound, the differential viability (reversal) in experiment [6] (H69AR cells + 2 uM doxorubicin) was 1.52% (inactive). Further, the inhibition was -0.38% (inactive) in experiment [7] and -1% (inactive) in experiment [8].
Consider `COc1ccc(C)cc1NCc1cccc(OC)c1OC`, for which the viability is 75.5% in experiment [1]; 75.5% (inactive) in experiment [3]; 87.2% (inactive) in experiment [4]; 102% (inactive) in experiment [5]; 109% in experiment [6] (setting [9]); 102% in experiment [6] (setting [10]). Besides, the Her2 level in experiment [2] was 90.5% (inactive). Also, the differential viability (reversal) in experiment [6] (H69AR cells + 2 uM doxorubicin) was -6.87% (inactive). For the same compound, the inhibition in experiment [7] was -5.41% (inactive); in experiment [8], -6.39% (inactive).
For the compound `CC1Cc2ccccc2N1S(=O)(=O)c1cccc(C(=O)OCC(=O)NC2CCS(=O)(=O)C2)c1` (stereo not given), the viability in experiment [1] is 88%; in experiment [3] it was 88% (inactive); in experiment [4], 89.1% (inactive); in experiment [5], 97.2% (inactive); in experiment [6] (setting [9]), 84.9%; in experiment [6] (setting [10]) it was 97.2%. In addition, the Her2 level in experiment [2] is 82.5% (inactive). Moreover, the differential viability (reversal) in experiment [6] (H69AR cells + 2 uM doxorubicin) was 12.3% (inactive). Further, the inhibition in experiment [7] was -6.4% (inactive); in experiment [8], -3.61% (inactive).
